Consider eleven compounds from ChEMBL document CHEMBL2177006 (J Med Chem, 2012).

In assay [1] the target is T1, Beta-secretase 1 (Homo sapiens, UniProt P56817). Briefly: Inhibition of BACE1 in human HEK293 cells expressing APP Swedish mutant assessed as inhibition of amyloid beta (1 to 40) production after overnight incubation by sandwich ELISA. The assay is classed as cell-based.
Assay [2] concerns the target T1, Beta-secretase 1. Nature of the assay: Inhibition of human recombinant BACE1 using Glu-Ile-Asp-Leu-Met-Val-Leu-Asp as substrate incubated for 60 mins prior to substrate addition measured after 60 mins by FRET assay.
In assay [3] the test system is Rattus norvegicus. Nature of the assay: Antialzheimer activity in Sprague-Dawley rat assessed as reduction in amyloid beta 40 level in CSF at 30 mg/kg, po at 4 hrs by immunoassay relative to control. The assay is classed as functional. On the set-up: scale not given: the % may be the effect or the level left. In short, it runs like this:
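At the set time they were euthanized with CO2 for 2 min. CSF was drawn from the cisterna magna with a 30 gauge needle, frozen on dry ice, stored at −80 °C, then assayed for Aβ40 by Meso Scale immunoassay.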

T1 sequence (P56817 whole entry): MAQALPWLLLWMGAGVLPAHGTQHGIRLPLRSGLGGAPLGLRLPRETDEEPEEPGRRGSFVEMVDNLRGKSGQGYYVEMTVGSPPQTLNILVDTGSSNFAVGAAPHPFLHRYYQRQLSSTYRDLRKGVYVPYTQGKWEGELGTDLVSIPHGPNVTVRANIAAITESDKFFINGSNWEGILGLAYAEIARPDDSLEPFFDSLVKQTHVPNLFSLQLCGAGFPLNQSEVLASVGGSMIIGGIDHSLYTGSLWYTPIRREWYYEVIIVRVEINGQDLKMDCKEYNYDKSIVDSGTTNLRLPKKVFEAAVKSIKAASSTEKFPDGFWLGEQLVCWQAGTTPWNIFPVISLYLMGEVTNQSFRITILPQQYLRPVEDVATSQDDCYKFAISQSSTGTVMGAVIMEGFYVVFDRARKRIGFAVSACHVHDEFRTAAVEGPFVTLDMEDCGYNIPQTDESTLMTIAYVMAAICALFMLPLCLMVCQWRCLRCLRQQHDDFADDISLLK

Take `CC(C)(C)Cc1cnc2c(c1)[C@@H](NC[C@@H](O)[C@H](Cc1ccc3c(c1)OCO3)NC(=O)c1cccnc1)CC1(CCC1)O2`: the IC50 (in general, the concentration at which inhibition is half-maximal) in assay [1] was 0.0676 µM; in assay [2], 0.0261 µM. Turning to `CC(C)(C)Cc1cnc2c(c1)[C@@H](NC[C@@H](O)[C@H](Cc1ccc3c(c1)OCO3)NC(=O)c1ccc(F)nc1)CC1(CCC1)O2`, the half-inhibitory concentration (IC50) in assay [1] was determined as 0.0695 µM; in assay [2], 0.0484 µM. For `COCC(=O)N[C@@H](Cc1ccc2c(c1)OCO2)[C@H](O)CN[C@H]1CC2(CCC2)Oc2ncc(CC(C)(C)C)cc21`, the IC50 in assay [1] was 0.0168 µM; in assay [2], 0.0054 µM. Turning to `CC(C)C(=O)N[C@@H](Cc1ccc2c(c1)OCO2)[C@H](O)CN[C@H]1CC2(CCC2)Oc2ncc(CC(C)(C)C)cc21`, in assay [1], the IC50 came out at 0.812 µM.

For `CC(C)(C)Cc1cnc2c(c1)[C@@H](NC[C@@H](O)[C@H](Cc1ccc3c(c1)OCO3)NC(=O)[C@@H]1CCCO1)CC1(CCC1)O2`, the values for the IC50 in assay [1] and in assay [2] were 0.0275 µM and 0.0204 µM, respectively. In the case of `C[C@@H](F)C(=O)N[C@@H](Cc1ccc2c(c1)OCO2)[C@H](O)CN[C@H]1CC2(CCC2)Oc2ncc(CC(C)(C)C)cc21`, the IC50 in assay [1] came out at 0.0555 µM. Turning to `CC(C)(C)Cc1cnc2c(c1)[C@@H](NC[C@@H](O)[C@H](Cc1ccc3c(c1)OCO3)NC(=O)c1ccccc1F)CC1(CCC1)O2`, the IC50 in assay [1] was 1.15 µM; in assay [2] it was 0.0766 µM. Take `CC(C)(C)Cc1cnc2c(c1)[C@@H](NC[C@@H](O)[C@H](Cc1ccc3c(c1)OCO3)NC(=O)c1cccnc1F)CC1(CCC1)O2`: the results for the concentration for half-maximal inhibition (IC50) in assay [1] and in assay [2] were 0.0643 µM and 0.0332 µM, respectively. With `COc1ccc(C[C@H](NC(C)=O)[C@H](O)CN[C@H]2CC3(CCC3)Oc3ncc(CC(C)(C)C)cc32)cc1OC`, the values for the IC50 in assay [1] and in assay [2] were 0.0093 µM and 0.0182 µM, respectively. On to `CC(=O)N[C@@H](Cc1ccc(OC(F)F)c(OC(F)F)c1)[C@H](O)CN[C@H]1CC2(CCC2)Oc2ncc(CC(C)(C)C)cc21`, for which the half-inhibitory concentration (IC50) in assay [1] amounted to 0.238 µM; in assay [2], 0.0352 µM. On to `CC(=O)N[C@@H](Cc1ccc2c(c1)OCO2)[C@H](O)CN[C@H]1CC2(CCC2)Oc2ncc(CC(C)(C)C)cc21`, for which, in assay [3], the Activity came to 52%. Besides, the IC50 in assay [1] is 0.0055 µM; in assay [2], 0.008 µM.
